# This excerpt belongs to a sample that is enriched for hits.
# T cruzi inh: T. cruzi replication inhibition; T. cruzi beta-gal in NIH3T3, luminescence, 90 h; inhibition, % (test concentration not listed); actives 1.4% (n = 300,000);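 active = mean inhibition across valid replicates above about 55%, limit read from the data; inconclusive = mean below that limit but half or more replicates reach it; inactive = mean below it, under half of replicates reach it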;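 also: signal also drops with host cell toxicity which is not excluded here; 0% = plate median of DMSO wells and 100% = zero luminescence signal; higher percent means less beta-gal luminescence so fewer parasites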
#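 Test system: β-gal T. cruzi (Tulahuen C4) inside NIH/3T3 cells / Quantity: 5,000 cells/well / Measured by: luminescence from GalScreen with 0.05% NP40, read after 60 min / Medium: DMEM plus 2% FBS / Measure: parasite load inhibition, % / Reagent: Tulahuen C4 trypomastigotes, 5000/well / Schedule: co-culture of at least 90 h after 3 h attachment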
# HSF1 inhib: HSF1 inhibition | NIH3T3-HGL HSE-luciferase, MG132-induced, luminescence 8 h; hits give low values | activity change, negative = inhibition, % at 7.5 µM (by protocol) | actives 0.77% (n = 300,000) | AID 2098;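 active = more than half of replicate wells show activity change below -50%, luminescence cut by over half; inconclusive = some wells, but at most half, below -50%; inactive = no replicate well below -50%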;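 also: luciferase reports HSF-1 transcriptional activity via heat shock element; 0% = median of DMSO wells and -100% = zero luminescence signal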
# Hsp70 activator: transcriptional activators of Hsp70 | HeLa Hsp70 promoter luciferase reporter, luminescence; scaled: vehicle 0, proteasome-inhibitor control 100% | activation, % at 10 µM | actives 0.04% (n = 200,000);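 active = activation above the mean across all tested compounds plus 3 SD, cutoff set per campaign, cut at about 5.5% in these data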;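 also: 100% = MG132 at 30 µM as the positive control and 0% = DMSO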
# Lmaj promast: Leishmania major promastigote growth inhibition; Leishmania major promastigotes, resazurin fluorescence viability; inhibition, % at 10 µM; actives 9% (n = 200,000); in the data active = inhibition above about 50%;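 also: promastigotes grown with compound for 44 hours at 28 °C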
# HSF-1 act: increases HSF-1 driven luciferase reporter signal. activation, % at 9 µM. actives 1.7% (n = 300,000). NIH3T3-HGL HSF-1 luciferase reporter, MG132, 8 h; 100% = twice DMSO control signal;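 active = mean replicate activation of at least 50% with a set share of replicates each reaching 50%; inconclusive = only one of those two conditions met; inactive = mean below 50% and too few replicates reaching it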;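 also: 0% = median of the neutral control wells and 100% = twice that signal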
# An asterisk follows results filed as active; ? = inconclusive; · = no result given.
SMILES,T cruzi inh,HSF1 inhib,Hsp70 activator,Lmaj promast,HSF-1 act
CCN1CCN(C(=O)C2CCC(=O)N(CCCN3CCCC3=O)C2)CC1 (stereo not given),-6,0,·,·,-24
Cn1cc(C(=O)N/N=C/C(Br)=C/c2ccccc2)ccc1=O,-12,62,0,62*,90*
O=C(Cc1c(F)cccc1Cl)Nc1nc2ccccc2s1,13,35,0,19,62*
CCc1nc(Nc2ccncc2)c2oc3ccccc3c2n1,66*,-4,0,100*,-4
Nn1cc(-c2ccccc2)nc1SCC(=O)Nc1ccc(S(N)(=O)=O)cc1,0,3,·,·,-4
CC(=O)N/C(N)=N/c1nc2cc([N+](=O)[O-])ccc2o1,-5,23,·,·,72*
O=C(CNC(=O)c1ccncc1)N/N=C/c1ccc(Br)cc1,0,-12,·,·,-5
O=C(CSc1nccc(=O)[nH]1)Nc1ccc(Oc2ccccc2)cc1,-7,2,·,·,17
CCOc1ccc(/C=C(\C#N)C(=O)NCC2CCCO2)cc1OCC (stereo not given),-7,6,0,64*,5
COc1ccc(-c2nn(-c3ccccc3)cc2/C=N/n2cnnc2)cc1OC,-9,23,0,4,20
CCOC(=O)C1CCN(CC(O)COc2ccc(C(C)(C)CC)cc2)CC1 (stereo not given),14,-2,0,97*,0
Cc1ccc(CNc2ccc(O)cc2)cc1,-6,3,-1,99*,6
CCCn1ncc(CN2CCC(N3CCC(C(=O)N4CCOCC4)CC3)CC2)c1C,4,-9,0,1,-2
CCOc1ccc(OCCCCN2CCCC2)cc1,28,1,0,99*,-3
CCC(C)n1ncn(-c2ccc(N3CCN(c4ccc(O)cc4)CC3)cc2)c1=O (stereo not given),-17,-4,0,24,1
O=C(CSc1ncn[nH]1)Nc1ccccc1-c1ccccc1,0,3,0,-3,5
O=C(NC1CCCCC1)c1c2c(nc3ccccc13)CCC2,-9,-10,0,-3,-2
CC(=O)c1sc(Nc2nc3ccc(F)cc3s2)nc1C,-26,55,0,15,82*
COc1ccc(NC(=S)N(CCN(C)C)C(C)c2ccco2)cc1 (stereo not given),-7,5,0,51*,7
COc1cc(C(C)=O)ccc1OCC(=O)N(CCC1=CCCCC1)c1c(N)n(Cc2ccccc2)c(=O)[nH]c1=O,26,14,·,·,17
Cc1ccc(C)c(NS(=O)(=O)c2cc(C(=O)NCc3ccncc3)ccc2C)c1,9,3,·,·,24
COc1ccccc1OCc1nc2ccccc2[nH]1,-3,30,0,2,58*
Cc1cccc2[nH]c3c(N4CCN(C(=O)c5ccco5)CC4)ncnc3c12,1,6,0,82*,-1
c1ccc(-c2noc(COc3ccc4c(c3)OCO4)n2)cc1,5,46,0,-4,55*
Cc1ccc(S(=O)(=O)N(C)c2ccc(C(=O)N(CC(C)C)C3CCS(=O)(=O)C3)cc2)cc1 (stereo not given),-6,-1,·,·,-4
SMILES,T cruzi inh,HSF1 inhib,Hsp70 activator,Lmaj promast,HSF-1 act
CCOC(=O)c1nn(-c2ccc(C)c(C)c2)c(=O)c(C#N)c1C,-11,1,·,·,8
CCN(Cc1ccccc1)S(=O)(=O)c1ccc(S(=O)(=O)N(Cc2ccccn2)Cc2ccco2)cc1,21,7,0,2,-10
CC12CCC(C(=O)NNc3ccc([N+](=O)[O-])cc3)(CC1=O)C2(C)C (stereo not given),4,-4,0,0,14
CC1=NOC(=O)/C1=C\c1ccc(-c2ccc(Br)cc2)o1,19,10,0,62*,3
Cc1ccc(O)c(C(=O)c2cnc3c(c2)CN(CCC(C)C)C(=O)N3)c1,4,94,-1,-4,120*
NC(=NC1CCCCC1)c1ccc(Cl)cc1,10,0,0,0,-10
Cc1cccn2c(=O)c3cc(C(=O)NCCN4CCOCC4)c(=N)n(CCN4CCOCC4)c3nc12,-15,-3,·,·,23
CNCc1ccc(OCc2ccccc2)c(OC)c1,25,8,0,80*,27
NC(=O)c1ccccc1N/C=C/C(=O)c1ccc(Cl)cc1Cl,5,20,0,86*,66*
